Test results published in ChEMBL document CHEMBL3351317 (J Med Chem, 2014).

What was measured:
[1] = Distribution coefficient, log D between 1-octonol and aqueous phosphate buffer at pH 7.4; assay type: physicochemical; conditions: 1-octanol/aqueous phosphate buffer
In short: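 logD measured as distribution between 1-octanol and aqueous phosphate buffer, pH 7.4.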

Mus musculus = species on record: Mus musculus; assay: fCmax in mouse during 12 days study; assay type: ADME, organism-based; conditions: in vivo, 288 h
[2] = Permeability from apical to basolateral side in human Caco2 cells at 10 uM; assay type: ADME, cell-based; conditions: Caco-2
In short: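 In vitro Caco-2 monolayer, compound at 10 µM. Apparent permeability (Papp) measured apical to basolateral; efflux ratio also determined.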

[3] = Stability in pH 1 to 8 buffer; assay type: physicochemical
[4] = Stability in pH 10 buffer assessed as loss of trifluoro-oxadiazole group; assay type: physicochemical
[5] = Degradation half life in pH 10 buffer assessed as loss of trifluoro-oxadiazole group by measuring piperazine level at 25 degC; assay type: physicochemical
[6] = Plasma clearance in C57BL6 mouse at 3 mg/kg, iv or 5 mg/kg, po; assay type: ADME, organism-based
In short: (§1)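 Male C57BL6 mice. IV dose 3 mg/kg as a solution in 5% DMSO:95% hydroxypropyl β-cyclodextrin. Oral dose 5 mg/kg as a 0.1% HMPC/tween suspension. Plasma sampled for pharmacokinetic parameters.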

[7] = Volume of distribution at steady state in C57BL6 mouse at 3 mg/kg, iv or 5 mg/kg, po; assay type: ADME, organism-based; conditions: in vivo, read-out: Vdss; in short: as §1
[8] = Half life in C57BL6 mouse at 5 mg/kg, po; assay type: ADME, organism-based; design: dose 5 mg/kg, route oral; conditions: in vivo
[9] = Half life in C57BL6 mouse at 3 mg/kg, iv; assay type: ADME, organism-based; design: dose 3 mg/kg, route intravenous; conditions: in vivo
In short: (§2)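 Male C57BL6 mice given 3 mg/kg, male Han Wistar rats 2 mg/kg, beagle dogs (male and female) 2 mg/kg, IV as solution in 5% DMSO:95% hydroxypropyl β-cyclodextrin; plasma PK parameters determined.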

[10] = Oral bioavailability in C57BL6 mouse at 5 mg/kg; assay type: ADME, organism-based; conditions: in vivo; in short: as §1
[11] = Plasma clearance in Han Wistar rat at 2 mg/kg, iv or 5 mg/kg, po; assay type: ADME, organism-based
In short: (§3)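 Male Han Wistar rats. IV dose 2 mg/kg in 5% DMSO:95% hydroxypropyl β-cyclodextrin. Oral dose 5 mg/kg as a 0.1% HMPC/tween suspension. Plasma pharmacokinetic parameters derived.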

[12] = Volume of distribution at steady state in Han Wistar rat at 2 mg/kg, iv or 5 mg/kg, po; assay type: ADME, organism-based; conditions: in vivo, read-out: Vdss; in short: as §3
[13] = Half life in Han Wistar rat at 5 mg/kg, po; assay type: ADME, organism-based; design: dose 5 mg/kg, route oral; conditions: in vivo
[14] = Half life in Han Wistar rat at 2 mg/kg, iv; assay type: ADME, organism-based; design: dose 2 mg/kg, route intravenous; conditions: in vivo; in short: as §2
[15] = Oral bioavailability in Han Wistar rat at 5 mg/kg; assay type: ADME, organism-based; conditions: in vivo; in short: as §3
[16] = Plasma clearance in beagle dog at 2 mg/kg, iv or 3.4 mg/kg, po; assay type: ADME, organism-based, Canis lupus familiaris
In short: (§4)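 Beagle dogs, male and female. IV dose 2 mg/kg in 5% DMSO:95% hydroxypropyl β-cyclodextrin. Oral dose 3.4 mg/kg as a 0.1% Pluronic F127 suspension. Plasma pharmacokinetic parameters derived.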

[17] = Volume of distribution at steady state in beagle dog at 2 mg/kg, iv or 3.4 mg/kg, po; assay type: ADME, organism-based, Canis lupus familiaris; conditions: in vivo, read-out: Vdss; in short: as §4
[18] = Half life in beagle dog at 3.4 mg/kg, po; assay type: ADME, organism-based, Canis lupus familiaris; design: dose 3.4 mg/kg, route oral; conditions: in vivo
[19] = Half life in beagle dog at 2 mg/kg, iv; assay type: ADME, organism-based, Canis lupus familiaris; design: dose 2 mg/kg, route intravenous; conditions: in vivo; in short: as §2
[20] = Oral bioavailability in beagle dog at 3.4 mg/kg; assay type: ADME, organism-based, Canis lupus familiaris; conditions: in vivo; in short: as §4
[21] = Intrinsic clearance in mouse hepatocytes assessed per million cells; assay type: ADME, cell-based, Hepatocyte; conditions: read-out: CLH
[22] = Intrinsic clearance in dog hepatocytes assessed per million cells; assay type: ADME, cell-based, Canis lupus familiaris, Hepatocyte; conditions: read-out: CLH
[23] = Intrinsic clearance in human hepatocytes assessed per million cells; assay type: ADME, cell-based, Hepatocyte; conditions: read-out: CLH
[24] = Cmax in Han Wistar rat at 4.5 mg/kg, po; assay type: ADME, organism-based; design: dose 4.5 mg/kg, route oral; conditions: in vivo
[25] = Cmax in Han Wistar rat at […], po; assay type: ADME, organism-based; design: dose 7.1 mg/kg, route oral; conditions: in vivo
[26] = Cmax in Han Wistar rat at 12 mg/kg, po; assay type: ADME, organism-based; design: dose 12 mg/kg, route oral; conditions: in vivo
[27] = Cmax in Han Wistar rat at 19 mg/kg, po; assay type: ADME, organism-based; design: dose 19 mg/kg, route oral; conditions: in vivo
[28] = Cmax in Han Wistar rat at 100 mg/kg, po; assay type: ADME, organism-based; design: dose 100 mg/kg, route oral; conditions: in vivo
[29] = Cmax in Han Wistar rat at 154 mg/kg, po; assay type: ADME, organism-based; design: dose 154 mg/kg, route oral; conditions: in vivo
[30] = AUC (0 to 24 hrs) in Han Wistar rat at 4.5 mg/kg, po; assay type: ADME, organism-based; design: time < 24 hr, dose 4.5 mg/kg, route oral; conditions: plasma
In short: (§5)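 Male Han Wistar rats, fed, single oral dose of suspension in 0.1% Pluronic F127; plasma AUC0-24hr in μM.h; mean of two animals.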

[31] = AUC (0 to 24 hrs) in Han Wistar rat at […], po; assay type: ADME, organism-based; design: time < 24 hr, dose 7.1 mg/kg, route oral; conditions: plasma
[32] = AUC (0 to 24 hrs) in Han Wistar rat at 12 mg/kg, po; assay type: ADME, organism-based; design: time < 24 hr, dose 12 mg/kg, route oral; conditions: plasma; in short: as §5
[33] = AUC (0 to 24 hrs) in Han Wistar rat at 19 mg/kg, po; assay type: ADME, organism-based; design: time < 24 hr, dose 19 mg/kg, route oral; conditions: plasma; in short: as §5
[34] = AUC (0 to 24 hrs) in Han Wistar rat at 100 mg/kg, po; assay type: ADME, organism-based; design: time < 24 hr, dose 100 mg/kg, route oral; conditions: plasma; in short: as §5
[35] = AUC (0 to 24 hrs) in Han Wistar rat at 154 mg/kg, po; assay type: ADME, organism-based; design: time < 24 hr, dose 154 mg/kg, route oral; conditions: plasma; in short: as §5
[36] = Cmax in beagle dog at 5 mg/kg, po; assay type: ADME, organism-based, Canis lupus familiaris; design: dose 5 mg/kg, route oral; conditions: in vivo
[37] = Cmax in beagle dog at 50 mg/kg, po; assay type: ADME, organism-based, Canis lupus familiaris; design: dose 50 mg/kg, route oral; conditions: in vivo
[38] = Cmax in beagle dog at 98 mg/kg, po; assay type: ADME, organism-based, Canis lupus familiaris; design: dose 98 mg/kg, route oral; conditions: in vivo
[39] = AUC (0 to 24 hrs) in beagle dog at 5 mg/kg, po; assay type: ADME, organism-based, Canis lupus familiaris; design: time < 24 hr, dose 5 mg/kg, route oral; conditions: plasma
In short: (§6)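 Beagle dogs (one male, one female), fed, single oral dose of suspension in 0.1% Pluronic F127; plasma AUC0-24hr in μM.h; mean of the two animals.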

[40] = AUC (0 to 24 hrs) in beagle dog at 50 mg/kg, po; assay type: ADME, organism-based, Canis lupus familiaris; design: time < 24 hr, dose 50 mg/kg, route oral; conditions: plasma; in short: as §6
[41] = AUC (0 to 24 hrs) in beagle dog at 98 mg/kg, po; assay type: ADME, organism-based, Canis lupus familiaris; design: time < 24 hr, dose 98 mg/kg, route oral; conditions: plasma; in short: as §6
[42] = Cmax in C57BL6 mouse at […], po; assay type: ADME, organism-based; design: dose 5.7 mg/kg, route oral; conditions: in vivo
[43] = Cmax in C57BL6 mouse at 11 mg/kg, po; assay type: ADME, organism-based; design: dose 11 mg/kg, route oral; conditions: in vivo
[44] = Cmax in C57BL6 mouse at 31 mg/kg, po; assay type: ADME, organism-based; design: dose 31 mg/kg, route oral; conditions: in vivo
[45] = Cmax in C57BL6 mouse at 57 mg/kg, po; assay type: ADME, organism-based; design: dose 57 mg/kg, route oral; conditions: in vivo
[46] = AUC (0 to 24 hrs) in C57BL6 mouse at […], po; assay type: ADME, organism-based; design: time < 24 hr, dose 5.7 mg/kg, route oral; conditions: plasma
[47] = AUC (0 to 24 hrs) in C57BL6 mouse at 11 mg/kg, po; assay type: ADME, organism-based; design: time < 24 hr, dose 11 mg/kg, route oral; conditions: plasma
In short: (§7)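 Male C57BL6 mice, fed, single oral dose of suspension in 0.1% Pluronic F127; plasma sampled, AUC0-24hr in μM.h; mean of two animals.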

[48] = AUC (0 to 24 hrs) in C57BL6 mouse at 31 mg/kg, po; assay type: ADME, organism-based; design: time < 24 hr, dose 31 mg/kg, route oral; conditions: plasma; in short: as §7
[49] = AUC (0 to 24 hrs) in C57BL6 mouse at 57 mg/kg, po; assay type: ADME, organism-based; design: time < 24 hr, dose 57 mg/kg, route oral; conditions: plasma; in short: as §7

## C[C@@H]1CN(c2nnc(C(F)(F)F)o2)CCN1c1ncc(OCc2ccc(CS(C)(=N)=O)cc2F)cn1 (stereo not given in full)
[1]
  logD: 2.1

## C[C@@H]1CN(c2nc(C(F)(F)F)no2)CCN1c1ncc(OCc2ccc(S(C)(=O)=O)cc2F)cn1
[1]
  logD: 3.7

## C[C@@H]1CN(c2nc(C(F)(F)F)no2)CCN1c1ncc(OCc2ccc(CS(C)(=O)=O)cc2F)cn1
[1]
  logD: 3.6
Mus musculus
  fCmax: 0.7 µM
[2]
  Papp A→B at 10 µM: 10 ×10⁻⁶ cm/s
[3]
  Stability: Stable
[4]
  Stability: Unstable
[5]
  t1/2: 60 h
[6]
  clearance: 9.8 mL/min/kg
[7]
  Vd: 5.1 L/kg
[8]
  half-life: 6.9 h
[9]
  half-life: 6.3 h
[10]
  bioavailability: 76%
[11]
  clearance: 11 mL/min/kg
[12]
  Vd: 5.2 L/kg
[13]
  half-life: 6.7 h
[14]
  half-life: 6.1 h
[15]
  bioavailability: 85%
[16]
  clearance: 1.6 mL/min/kg
[17]
  Vd: 3.3 L/kg
[18]
  half-life: 30 h
[19]
  half-life: 26 h
[20]
  bioavailability: 98%
[21]
  hepatocyte CLint: 7 µL/min/1e6 cells
[22]
  hepatocyte CLint: < 2 µL/min/1e6 cells
[23]
  hepatocyte CLint: < 2 µL/min/1e6 cells
[24]
  Cmax: 0.8 µM
[25]
  Cmax: 1.1 µM
[26]
  Cmax: 3.4 µM
[27]
  Cmax: 7.5 µM
[28]
  Cmax: 8 µM
[29]
  Cmax: 13.7 µM
[30]
  AUC(0-t) at 24 h: 10 µM·h
[31]
  AUC(0-t) at 24 h: 11 µM·h
[32]
  AUC(0-t) at 24 h: 33 µM·h
[33]
  AUC(0-t) at 24 h: 106 µM·h
[34]
  AUC(0-t) at 24 h: 123 µM·h
[35]
  AUC(0-t) at 24 h: 247 µM·h
[36]
  Cmax: 1.5 µM
[37]
  Cmax: 3.2 µM
[38]
  Cmax: 5.3 µM
[39]
  AUC(0-t) at 24 h: 20 µM·h
[40]
  AUC(0-t) at 24 h: 42 µM·h
[41]
  AUC(0-t) at 24 h: 78 µM·h
[42]
  Cmax: 2.5 µM
[43]
  Cmax: 3.3 µM
[44]
  Cmax: 11.8 µM
[45]
  Cmax: 29 µM
[46]
  AUC(0-t) at 24 h: 26 µM·h
[47]
  AUC(0-t) at 24 h: 35 µM·h
[48]
  AUC(0-t) at 24 h: 151 µM·h
[49]
  AUC(0-t) at 24 h: 456 µM·h

## C[C@@H]1CN(c2nc(C(F)(F)F)no2)CCN1c1ncc(OCc2ccc(C[S+](C)[O-])cc2F)cn1 (stereo not given in full)
[1]
  logD: 3.4

## C[C@@H]1CN(c2nc(C(F)(F)F)no2)CCN1c1ncc(OCc2ccc(CS(C)(=N)=O)cc2F)cn1 (stereo not given in full)
[1]
  logD: 2.8

## C[C@@H]1CN(c2nc(C(F)(F)F)no2)CCN1c1ncc(OCc2ccc(N=S(C)(C)=O)cc2F)cn1
[1]
  logD: 3.4

## C[C@@H]1CN(C(=O)OC2(C(F)(F)F)COC2)CCN1c1ncc(OCc2ccc(CS(C)(=O)=O)cc2F)cn1
[1]
  logD: 2.9

## C[C@@H]1CN(C(=O)OC2(C(F)(F)F)COC2)CCN1c1ncc(OCc2ccc(OS(C)(=O)=O)cc2F)cn1
[1]
  logD: 3.7

## C[C@@H]1CN(C(=O)OC2(C(F)(F)F)COC2)CCN1c1ncc(OCc2ccc(S(C)(=O)=O)cc2F)cn1
[1]
  logD: 3

## CC(C)c1noc(N2CCN(c3ncc(OCc4ccc(CS(C)(=O)=O)cc4F)cn3)[C@H](C)C2)n1
[1]
  logD: 3.1

## CC(C)c1noc(N2CCN(c3ncc(OCc4ccc(S(C)(=O)=O)cc4F)cn3)[C@H](C)C2)n1
[1]
  logD: 3.4
